Calls of active or inactive are those of the source. The rule behind the calls is not given here.
Key:
[1] = system: NCI-H1650; test: Synergistic antitumor activity against human NCI-H1650 cells xenografted in SCID-bg mouse assessed as tumor growth delay at 25 mg/kg, po coadministered with docetaxel once daily for 14 days relative to control; assay type: functional; conditions: time 14 day
Method in brief: (§1)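 Xenografts dosed with oral inhibitor plus intravenous docetaxel. TGImax = 100(1 − Tv/Cv), from mean treated and control tumor volumes; TGD = 100(T/C − 1), from median times to reach 1 cm3. Group size 5 mice (NCI-H747, A549-FP3, EBC-1, OVCAR-5), 8 (NCI-H358), 10 (NCI-H1650).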

[2] = Toxicity in po dosed SCID-bg mouse assessed as tolerance in presence of docetaxel; assay type: organism-based; conditions: in vivo
[3] = Toxicity in po dosed SCID-bg mouse assessed as body weight loss relative to control; assay type: organism-based; conditions: in vivo
[4] = system: NCI-H747; test: Synergistic antitumor activity against human NCI-H747 cells xenografted in po dosed SCID-bg mouse assessed as tumor growth delay in presence of docetaxel relative to control; assay type: functional; method in brief: as §1
[5] = system: A549; test: Antitumor activity against 3 times passaged human A549 cells xenografted in po dosed SCID mouse assessed as maximum tumor growth inhibition relative to control; assay type: functional
[6] = system: A549; test: Synergistic antitumor activity against 3 times passaged human A549 cells xenografted in po dosed SCID mouse assessed as tumor growth delay in presence of docetaxel relative to control; assay type: functional; method in brief: as §1
[7] = system: OVCAR-5; test: Antitumor activity against human OVCAR-5 xenografted in po dosed SCID mouse assessed as tumor growth delay relative to control; assay type: functional
Method in brief: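 Tumor volume-based endpoints. TGD = 100(T/C − 1), where T and C are the median times for the treated and control groups to reach 1 cm3. Groups were five mice for NCI-H747 and OVCAR-5 and eight for NCI-H358. Docetaxel was given intravenously and the test agent orally.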

[8] = system: OVCAR-5; test: Synergistic antitumor activity against human OVCAR-5 cells xenografted in po dosed SCID mouse assessed as tumor growth delay in presence of docetaxel relative to control; assay type: functional; method in brief: as §1
[9] = system: NCI-H358; test: Antitumor activity against human NCI-H358 cells xenografted in po dosed SCID mouse assessed as maximum tumor growth inhibition relative to control; assay type: functional
[10] = system: NCI-H358; test: Synergistic antitumor activity against human NCI-H358 cells xenografted in po dosed SCID mouse assessed as maximum tumor growth inhibition in presence of docetaxel relative to control; assay type: functional; method in brief: as §1
[11] = system: NCI-H358; test: Synergistic antitumor activity against human NCI-H358 cells xenografted in po dosed SCID mouse assessed as tumor growth delay in presence of docetaxel relative to control; assay type: functional; method in brief: as §1
[12] = Toxicity in Sprague-Dawley rat assessed as inhibition of […] by measuring reduction in circulating platelets at 7 mg/kg, po administered daily for 5 days and measured on day 6 by microscopic analysis; assay type: organism-based; conditions: in vivo, 144 h, time 6 day
Method in brief: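 Male Sprague-Dawley rats, n = 10 per group: docetaxel 5 mg/kg i.v. once, or oral inhibitor daily for 5 days (30, 50 or 7 mg/kg depending on agent), alone or combined with docetaxel, against vehicles. Total neutrophil and platelet counts in blood collected on day 6; Tukey-Kramer test versus vehicle.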

[13] = system: NCI-H146; test: Induction of apoptosis in Bcl-xl dependent human NCI-H146 cells assessed as cytochrome C release from mitochondria at 0.1 to 1000 nM incubated for 4 hrs by immunoblot analysis; assay type: functional, cell-based; conditions: dose 0.1-1000 nM
Method in brief: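 NCI-H146 cells were treated for 4 h with increasing concentrations. Mitochondrial and cytosolic fractions were separated, and cytochrome c in each was determined by immunoblotting.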

[14] = system: HCC1806; test: Synergistic antiproliferative activity against human HCC1806 cells assessed as reduction in cell viability by measuring bliss sum score incubated for 72 hrs in presence of docetaxel by CellTiter-Glo cell vaibility assay; assay type: functional
[15] = system: DU-4475; test: Synergistic antiproliferative activity against human DU-4475 cells assessed as reduction in cell viability by measuring bliss sum score incubated for 72 hrs in presence of docetaxel by CellTiter-Glo cell vaibility assay; assay type: functional
[16] = system: HCC1143; test: Synergistic antiproliferative activity against human HCC1143 cells assessed as reduction in cell viability by measuring bliss sum score incubated for 72 hrs in presence of docetaxel by CellTiter-Glo cell vaibility assay; assay type: functional
[17] = system: A549; test: Synergistic antiproliferative activity against human A549 cells assessed as reduction in cell viability by measuring bliss sum score incubated for 72 hrs in presence of docetaxel by CellTiter-Glo cell vaibility assay; assay type: functional
[18] = system: NCI-H1975; test: Synergistic antiproliferative activity against human NCI-H1975 cells assessed as reduction in cell viability by measuring bliss sum score incubated for 72 hrs in presence of docetaxel by CellTiter-Glo cell vaibility assay; assay type: functional
[19] = system: NCI-H23; test: Synergistic antiproliferative activity against human NCI-H23 cells assessed as reduction in cell viability by measuring bliss sum score incubated for 72 hrs in presence of docetaxel by CellTiter-Glo cell vaibility assay; assay type: functional
[20] = system: NCI-H661; test: Synergistic antiproliferative activity against human NCI-H661 cells assessed as reduction in cell viability by measuring bliss sum score incubated for 72 hrs in presence of docetaxel by CellTiter-Glo cell vaibility assay; assay type: functional
[21] = system: NCI-H460; test: Synergistic antiproliferative activity against human NCI-H460 cells assessed as reduction in cell viability by measuring bliss sum score incubated for 72 hrs in presence of docetaxel by CellTiter-Glo cell vaibility assay; assay type: functional
[22] = system: MDA-MB-436; test: Antagonistic antiproliferative activity against human MDA-MB-436 cells assessed as reduction in cell viability by measuring bliss sum score incubated for 72 hrs in presence of docetaxel by CellTiter-Glo cell vaibility assay; assay type: functional
[23] = system: T47D; test: Induction of apoptosis in human T47D cells assessed as accumulation of cells with sub-G0-G1 DNA content at 1 uM incubated for 48 hrs in presence of docetaxel by flow cytometric analysis; assay type: functional, cell-based
[24] = system: MDA-MB-453; test: Induction of apoptosis in human MDA-MB-453 cells assessed as accumulation of cells with sub-G0-G1 DNA content at 1 uM incubated for 48 hrs in presence of docetaxel by flow cytometric analysis; assay type: functional, cell-based
[25] = system: SK-BR-3; test: Induction of apoptosis in human SK-BR-3 cells assessed as accumulation of cells with sub-G0-G1 DNA content at 1 uM incubated for 48 hrs in presence of docetaxel by flow cytometric analysis; assay type: functional, cell-based
[26] = system: MDA-MB-231; test: Induction of apoptosis in LC3 positive human MDA-MB-231 cells assessed as accumulation of cells with sub-G0-G1 DNA content at 1 uM incubated for 48 hrs in presence of docetaxel by flow cytometric analysis; assay type: functional, cell-based
[27] = system: UAC812; test: Induction of apoptosis in UAC812 (unknown origin) cells assessed as accumulation of cells with sub-G0-G1 DNA content at 1 uM incubated for 48 hrs in presence of docetaxel by flow cytometric analysis; assay type: functional, cell-based
[28] = system: HCC1954; test: Induction of apoptosis in human HCC1954 cells assessed as accumulation of cells with sub-G0-G1 DNA content at 1 uM incubated for 48 hrs in presence of docetaxel by flow cytometric analysis; assay type: functional, cell-based
[29] = system: MX1; test: Induction of apoptosis in human MX1 cells assessed as accumulation of cells with sub-G0-G1 DNA content at 1 uM incubated for 48 hrs in presence of docetaxel by flow cytometric analysis; assay type: functional, cell-based

Q: With `Cc1c(-c2ccc(N3CCc4cccc(C(=O)Nc5nc6ccccc6s5)c4C3)nc2C(=O)O)cnn1CC12CC3CC(CC(C3)C1)C2` as the compound, how does the Activity [1] read?
A: 170%

Q: What about the Activity [2] of the same compound?
A: Non-Toxic

Q: What about the Activity [3] of the same compound?
A: < 9%

Q: And the Activity [4]?
A: 167%

Q: What about the TGI [5] of the same compound?
A: 67%

Q: What about the Activity [6] of the same compound?
A: 131%

Q: And the Activity [7]?
A: 54%

Q: And the Activity [8]?
A: 85%

Q: And the TGI [9]?
A: 62%

Q: What about the TGI [10] of the same compound?
A: 91%

Q: What about the Activity [11] of the same compound?
A: 233%

Q: And the Activity [12]?
A: Toxic

Q: Which Activity [13] does the source give for `CN(C)CC#Cc1ccc(OCCCc2sc(N3CCc4cccc(C(=O)Nc5nc6ccccc6s5)c4C3)nc2C(=O)O)c(F)c1` [A-1155463] here?
A: Active

Q: And the Activity_index [14]?
A: 224

Q: What about the Activity_index [15] of the same compound?
A: 229

Q: And the Activity_index [16]?
A: 195

Q: And the Activity_index [17]?
A: 137

Q: And the Activity_index [18]?
A: 6

Q: What about the Activity_index [19] of the same compound?
A: 97

Q: And the Activity_index [20]?
A: 94

Q: What about the Activity_index [21] of the same compound?
A: 105

Q: And the Activity_index [22]?
A: -96

Q: For `CC1(C)CCC(c2ccc(Cl)cc2)=C(CN2CCN(c3ccc(C(=O)NS(=O)(=O)c4ccc(N[C@H](CCN5CCOCC5)CSc5ccccc5)c(S(=O)(=O)C(F)(F)F)c4)cc3)CC2)C1` [NAVITOCLAX], which Activity [23] is on record?
A: Active

Q: What about the Activity [24] of the same compound?
A: Active

Q: And the Activity [25]?
A: Active

Q: And the Activity [26]?
A: Active

Q: And the Activity [27]?
A: Active

Q: What about the Activity [28] of the same compound?
A: Active

Q: And the Activity [29]?
A: Active
